# From publication PMC9076386 (RSC Advances, 2019)
# Legend:
# Format in all cases: cell-based
# HepG2 cells = test: MTT cytotoxicity assay, HepG2; conditions: Homo sapiens, HepG2, read-out: IC50 HepG2
# Procedure, shortened: (§1)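 Human lines were grown in RPMI 1640 with 10% FBS at 37 °C and 5% CO2; MCF-7 medium also had glutamine, HEPES and pyruvate. Log-phase cells were seeded, preincubated for 24 h, then treated for 72 h with DMSO-dissolved test compound at 0, 1.25, 2.5, 5, 10 or 20 μM. MTT (5 mg mL−1 stock) was added for 4 h, formazan was dissolved in DMSO and OD was read at 550 nm.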
# SKOV3 cells = test: MTT cytotoxicity assay, SKOV3; conditions: Homo sapiens, SK-OV-3, read-out: IC50 SKOV3
# Procedure, shortened: as §1
# HeLa cells = test: MTT cytotoxicity assay, HeLa; conditions: Homo sapiens, read-out: IC50 Hela
# Procedure, shortened: as §1
smiles,measurement,setting,value
CC(=O)O[C@H]1C(=O)[C@@]2(C)[C@H]([C@H](OC(=O)c3ccccc3)[C@]3(O)C[C@H](OC(=O)[C@H](O)[C@@H](NC(=O)c4ccccc4)c4ccccc4)C(C)=C1C3(C)C)[C@]1(OC(C)=O)CO[C@@H]1C[C@@H]2O [Paclitaxel],IC50,HepG2 cells,1.5 nM
same,IC50,SKOV3 cells,3.8 nM
same,IC50,HeLa cells,3 nM
